Assay results reported in ChEMBL document CHEMBL1649336, “Isolation and characterization of minor analogues of silvestrol and other constituents from a large-scale re-collection of Aglaia foveolata” (J Nat Prod, 2010).

Tests used:
[1] = test system: HT-29; assay: Cytotoxicity against human HT-29 cells after 3 days by sulforhodamine B assay; type: functional; conditions: HT-29, 72 h, read-out: ED50 (the source's name)
Method in brief: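 HT-29 (ATCC) cells grown in MEME with 10% FBS and antibiotics at 37 °C, 5% CO2, used one day after a medium change at 60–70% confluence. 9500 cells/well exposed in triplicate to serial dilutions (10% DMSO vehicle, also the control) for 3 days. Cells fixed with cold TCA, stained with 0.4% SRB, dye solubilized in 10 mM Tris (pH 10), A515 read. ED50 by nonlinear regression.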

[2] = target: Transcription factor p65 (Homo sapiens, UniProt Q04206); assay: Inhibition of NF-kappaB p65 isolated from nuclear extract of human HeLa cells assessed as blockade of binding to biotinylated consesus sequence by chemiluminescence assay; type: cell-free
Chain of Transcription factor p65 (Q04206 whole entry): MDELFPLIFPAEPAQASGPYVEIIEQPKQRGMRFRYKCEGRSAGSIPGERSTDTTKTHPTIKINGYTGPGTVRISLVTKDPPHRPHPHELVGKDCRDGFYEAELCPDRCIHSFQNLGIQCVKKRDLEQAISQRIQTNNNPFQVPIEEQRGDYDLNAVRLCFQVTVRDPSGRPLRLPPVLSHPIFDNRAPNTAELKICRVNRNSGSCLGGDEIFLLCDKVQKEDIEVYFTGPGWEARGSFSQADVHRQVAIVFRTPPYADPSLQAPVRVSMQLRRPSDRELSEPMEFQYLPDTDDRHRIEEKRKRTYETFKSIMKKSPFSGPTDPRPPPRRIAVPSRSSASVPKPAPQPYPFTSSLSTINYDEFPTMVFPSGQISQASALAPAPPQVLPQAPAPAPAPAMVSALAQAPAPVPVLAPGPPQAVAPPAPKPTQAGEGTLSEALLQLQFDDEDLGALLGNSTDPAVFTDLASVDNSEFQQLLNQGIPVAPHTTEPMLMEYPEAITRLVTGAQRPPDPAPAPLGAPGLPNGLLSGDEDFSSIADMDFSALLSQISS

Compound COC(=O)[C@H]1[C@@H](O)[C@@]2(O)c3c(OC)cc(O[C@@H]4O[C@@H]([C@H](O)CO)CO[C@@H]4OC)cc3O[C@@]2(c2ccc(OC)cc2)[C@@H]1c1ccccc1 has an EC50 [1] of 2290 nM.

Work on COC(=O)[C@H]1[C@@H](O)[C@@]2(O)c3c(OC)cc(O[C@@H]4O[C@@H]([C@@H](O)CO)CO[C@@H]4OC)cc3O[C@@]2(c2ccc(OC)cc2)[C@@H]1c1ccccc1 yielded an EC50 [1] of 1070 nM.

CC(C)(O)[C@@H]1CC[C@@]2(O)CC[C@]3(C)[C@H](CC[C@@H]4[C@@]5(C)CCC(=O)C(C)(C)[C@H]5CC[C@]43C)[C@H]2O1 showed an IC50 [2] greater than 20000 nM and an EC50 [1] greater than 10000 nM.

CC(C)(O)[C@@H]1CC[C@](C)([C@H]2CC[C@]3(C)[C@@H]2CC[C@@H]2[C@@]4(C)CCC(=O)OC(C)(C)[C@@H]4CC[C@]23C)O1 was tested, and the IC50 [2] was greater than 20000 nM and the EC50 [1] was greater than 10000 nM.

Compound CC(C)(O)[C@@H]1CC[C@@](C)([C@H]2CC[C@]3(C)[C@@H]2CC[C@@H]2[C@@]4(C)CCC(=O)OC(C)(C)[C@@H]4CC[C@]23C)O1 has an IC50 [2] greater than 20000 nM and an EC50 [1] greater than 10000 nM.

CC(C)C1=CC2=C(CO)C(=O)C[C@@H](O)[C@]2(C)CC1 gave an IC50 [2] greater than 20000 nM and an EC50 [1] greater than 10000 nM.

COC(=O)[C@H]1[C@@H](O)[C@@]2(O)c3c(OC)cc(O[C@@H]4O[C@@H]([C@@H](O)CO)CO[C@H]4OC)cc3O[C@@]2(c2ccc(OC)cc2)[C@@H]1c1ccccc1 [2'-EPISILVESTROL] showed an EC50 [1] of 1 nM.

Work on CC[C@@]1(O)C(=O)OCc2c1cc1n(c2=O)Cc2cc3ccccc3nc2-1 [CAMPTOTHECIN] yielded an EC50 [1] of 60 nM.

With CC(=O)O[C@H]1C(=O)[C@@]2(C)[C@H]([C@H](OC(=O)c3ccccc3)[C@]3(O)C[C@H](OC(=O)[C@H](O)[C@@H](NC(=O)c4ccccc4)c4ccccc4)C(C)=C1C3(C)C)[C@]1(OC(C)=O)CO[C@@H]1C[C@@H]2O [PACLITAXEL] the EC50 [1] was 0.6 nM.

In the case of COC(=O)[C@H]1[C@@H](O)[C@@]2(O)c3c(OC)cc(O[C@@H]4O[C@@H]([C@H](O)CO)CO[C@H]4OC)cc3O[C@@]2(c2ccc(OC)cc2)[C@@H]1c1ccccc1 [SILVESTROL], the IC50 [2] is reported as greater than 20000 nM and the EC50 [1] is reported as 0.7 nM.
